In brackets after ≈: the same amount, converted by molar mass.
What was measured:
[1] = tested on: Aspergillus fumigatus; assay: Tested in vitro for minimum inhibitory concentration against Aspergillus fumigatus; assay type: functional
Procedure, shortened: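 Broth macrodilution in glass tubes with Sabouraud's dextrose broth (pH 6.5). Compounds were dissolved in DMSO and serially diluted in medium. Inoculum was filamentous fungus harvested by spatula from Kimmig agar cultures grown 21 days at 30 °C. Tubes were incubated 72 h at 30 °C. MIC was the lowest concentration with no macroscopically visible growth.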

[2] = tested on: Microsporum canis; assay: Tested in vitro for minimum inhibitory concentration against Microsporum canis; assay type: functional
Procedure, shortened: (§1)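 Glass-tube serial dilution in Sabouraud's dextrose broth (pH 6.5), with compounds dissolved in DMSO and diluted in medium. Mycelial inoculum was scraped from 21-day Kimmig agar cultures grown at 30 °C. Incubation was 7 days at 30 °C. MIC was the lowest concentration giving no macroscopically detectable growth.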

[3] = tested on: Candida parapsilosis; assay: Tested in vitro for minimum inhibitory concentration against Candida parapsilosis 39; assay type: functional; details: Lodderomyces parapsilosis
Procedure, shortened: (§2)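 Yeasts were tested by tube dilution in malt extract broth (pH 4.8), with DMSO-dissolved compounds serially diluted in the broth. Blastospores came from yeast nitrogen base cultures shaken at 37 °C for about 30 h. After 48 h at 30 °C, MIC was read as the lowest concentration without macroscopic growth.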

[4] = tested on: Candida albicans; assay: Tested in vitro for minimum inhibitory concentration against Candida albicans 9; assay type: functional; procedure, shortened: as §2
[5] = tested on: Sporothrix schenckii; assay: Tested in vitro for minimum inhibitory concentration against Sporothrix schenck ii; assay type: functional; procedure, shortened: as §1
[6] = tested on: Trichophyton benhamiae; assay: Tested in vitro for minimum inhibitory concentration against Trichophyton mentagrophytes; assay type: functional, Arthroderma benhamiae; procedure, shortened: as §1
[7] = tested on: Candida albicans; assay: Tested in vitro for minimum inhibitory concentration against Candida albicans 124; assay type: functional; procedure, shortened: as §2

Row | Structure (SMILES) | MIC [1] | MIC [2] | MIC [3] | MIC [4] | MIC [5] | MIC [6] | MIC [7]
1 | CN(C/C=C/C#CC(C)(C)C)Cc1cccc2ccc(F)cc12 | 0.4 µg/mL (≈ 1.29 µM) | 0.006 µg/mL (≈ 0.0194 µM) | 0.4 µg/mL (≈ 1.29 µM) | 3.13 µg/mL (≈ 10.1 µM) | 0.4 µg/mL (≈ 1.29 µM) | 0.006 µg/mL (≈ 0.0194 µM) | 12.5 µg/mL (≈ 40.4 µM)
2 | CN(C/C=C/C#CC(C)(C)C)Cc1cc(C#N)cc2ccccc12 | > 200 µg/mL | 0.05 µg/mL (≈ 0.158 µM) | 0.4 µg/mL (≈ 1.26 µM) | > 200 µg/mL | > 200 µg/mL | 0.05 µg/mL (≈ 0.158 µM) | > 200 µg/mL
3 | CN(C/C=C/C#CC(C)(C)C)Cc1cccc2c(F)cc(F)cc12 | 0.1 µg/mL (≈ 0.305 µM) | 0.003 µg/mL (≈ 0.00916 µM) | 0.1 µg/mL (≈ 0.305 µM) | 0.8 µg/mL (≈ 2.44 µM) | 0.1 µg/mL (≈ 0.305 µM) | 0.003 µg/mL (≈ 0.00916 µM) | 1.56 µg/mL (≈ 4.76 µM)
4 | CN(C/C=C/C#CC(C)(C)C)Cc1cccc2c(Cl)cccc12 | 0.1 µg/mL (≈ 0.307 µM) | 0.006 µg/mL (≈ 0.0184 µM) | 0.2 µg/mL (≈ 0.614 µM) | 0.8 µg/mL (≈ 2.45 µM) | 0.4 µg/mL (≈ 1.23 µM) | 0.003 µg/mL (≈ 0.00921 µM) | 1.56 µg/mL (≈ 4.79 µM)
5 | CN(C/C=C/C#CC(C)(C)C)Cc1cccc2c(Cl)csc12 | 0.1 µg/mL (≈ 0.301 µM) | 0.003 µg/mL (≈ 0.00904 µM) | 0.1 µg/mL (≈ 0.301 µM) | 0.4 µg/mL (≈ 1.21 µM) | 0.2 µg/mL (≈ 0.603 µM) | 0.0015 µg/mL (≈ 0.00452 µM) | 0.8 µg/mL (≈ 2.41 µM)
6 | CN(C/C=C/C#CC(C)(C)C)Cc1ccc(F)c2ccccc12 | 3.13 µg/mL (≈ 10.1 µM) | 0.01 µg/mL (≈ 0.0323 µM) | 0.8 µg/mL (≈ 2.59 µM) | 12.5 µg/mL (≈ 40.4 µM) | 0.4 µg/mL (≈ 1.29 µM) | 0.01 µg/mL (≈ 0.0323 µM) | 25 µg/mL (≈ 80.8 µM)
7 | CN(C/C=C/C#CC(C)(C)C)Cc1cccc2c(Br)cccc12 | 1.56 µg/mL (≈ 4.21 µM) | 0.01 µg/mL (≈ 0.027 µM) | 0.8 µg/mL (≈ 2.16 µM) | 1.56 µg/mL (≈ 4.21 µM) | 0.1 µg/mL (≈ 0.27 µM) | 0.006 µg/mL (≈ 0.0162 µM) | 3.13 µg/mL (≈ 8.45 µM)
8 | CN(C/C=C/C#CC(C)(C)C)Cc1cccc2c(F)cccc12 | 0.1 µg/mL (≈ 0.323 µM) | 0.006 µg/mL (≈ 0.0194 µM) | 0.2 µg/mL (≈ 0.646 µM) | 1.56 µg/mL (≈ 5.04 µM) | 0.2 µg/mL (≈ 0.646 µM) | 0.006 µg/mL (≈ 0.0194 µM) | 3.13 µg/mL (≈ 10.1 µM)
9 | Cc1cc(CN(C)C/C=C/C#CC(C)(C)C)c2ccccc2c1 | 3.13 µg/mL (≈ 10.2 µM) | 0.02 µg/mL (≈ 0.0655 µM) | 1.56 µg/mL (≈ 5.11 µM) | 50 µg/mL (≈ 164 µM) | 0.2 µg/mL (≈ 0.655 µM) | 0.01 µg/mL (≈ 0.0327 µM) | 50 µg/mL (≈ 164 µM)
10 | CN(C/C=C/C#CC(C)(C)C)Cc1cc(F)cc2ccccc12 | 0.8 µg/mL (≈ 2.59 µM) | 0.006 µg/mL (≈ 0.0194 µM) | 0.2 µg/mL (≈ 0.646 µM) | 0.8 µg/mL (≈ 2.59 µM) | 0.2 µg/mL (≈ 0.646 µM) | 0.006 µg/mL (≈ 0.0194 µM) | 6.25 µg/mL (≈ 20.2 µM)
11 | CN(C/C=C/C#CC(C)(C)C)Cc1cccc2c(C#N)cccc12 | > 200 µg/mL | 0.4 µg/mL (≈ 1.26 µM) | 3.13 µg/mL (≈ 9.89 µM) | > 200 µg/mL | 6.25 µg/mL (≈ 19.8 µM) | 0.2 µg/mL (≈ 0.632 µM) | > 200 µg/mL
12 | Cc1ccc2cccc(CN(C)C/C=C/C#CC(C)(C)C)c2c1 | 1.56 µg/mL (≈ 5.11 µM) | 0.05 µg/mL (≈ 0.164 µM) | 0.8 µg/mL (≈ 2.62 µM) | 25 µg/mL (≈ 81.8 µM) | 0.4 µg/mL (≈ 1.31 µM) | 0.01 µg/mL (≈ 0.0327 µM) | 50 µg/mL (≈ 164 µM)
13 | CN(C/C=C/C#CC(C)(C)C)Cc1ccc(C#N)c2ccccc12 | > 200 µg/mL | 0.1 µg/mL (≈ 0.316 µM) | 12.5 µg/mL (≈ 39.5 µM) | > 200 µg/mL | > 200 µg/mL | 0.2 µg/mL (≈ 0.632 µM) | > 200 µg/mL
14 | Cc1ccc2c(CN(C)C/C=C/C#CC(C)(C)C)cccc2c1 | > 200 µg/mL | 0.05 µg/mL (≈ 0.164 µM) | 0.8 µg/mL (≈ 2.62 µM) | 12.5 µg/mL (≈ 40.9 µM) | 0.4 µg/mL (≈ 1.31 µM) | 0.01 µg/mL (≈ 0.0327 µM) | 25 µg/mL (≈ 81.8 µM)
15 | Cc1ccc(CN(C)C/C=C/C#CC(C)(C)C)c2ccccc12 | > 200 µg/mL | 0.05 µg/mL (≈ 0.164 µM) | 3.13 µg/mL (≈ 10.2 µM) | 25 µg/mL (≈ 81.8 µM) | 0.8 µg/mL (≈ 2.62 µM) | 0.02 µg/mL (≈ 0.0655 µM) | 50 µg/mL (≈ 164 µM)
16 | CN(C/C=C/C#CC(C)(C)C)Cc1cccc2ccc(Cl)cc12 | 1.56 µg/mL (≈ 4.79 µM) | 0.02 µg/mL (≈ 0.0614 µM) | 0.4 µg/mL (≈ 1.23 µM) | 3.13 µg/mL (≈ 9.6 µM) | 0.4 µg/mL (≈ 1.23 µM) | 0.02 µg/mL (≈ 0.0614 µM) | 12.5 µg/mL (≈ 38.4 µM)
17 | Cc1cccc2c(CN(C)C/C=C/C#CC(C)(C)C)cccc12 | 0.8 µg/mL (≈ 2.62 µM) | 0.02 µg/mL (≈ 0.0655 µM) | 1.56 µg/mL (≈ 5.11 µM) | 6.25 µg/mL (≈ 20.5 µM) | 0.4 µg/mL (≈ 1.31 µM) | 0.006 µg/mL (≈ 0.0196 µM) | 12.5 µg/mL (≈ 40.9 µM)
18 | CN(C/C=C/C#CC(C)(C)C)Cc1cccc2cc(F)ccc12 | 6.25 µg/mL (≈ 20.2 µM) | 0.006 µg/mL (≈ 0.0194 µM) | 1.56 µg/mL (≈ 5.04 µM) | 6.25 µg/mL (≈ 20.2 µM) | 0.8 µg/mL (≈ 2.59 µM) | 0.006 µg/mL (≈ 0.0194 µM) | 25 µg/mL (≈ 80.8 µM)
19 | CN(C/C=C/C#CC(C)(C)C)Cc1cccc2ccccc12 [TERBINAFINE] | 0.8 µg/mL (≈ 2.75 µM) | 0.006 µg/mL (≈ 0.0206 µM) | 0.8 µg/mL (≈ 2.75 µM) | 6.25 µg/mL (≈ 21.4 µM) | 0.4 µg/mL (≈ 1.37 µM) | 0.003 µg/mL (≈ 0.0103 µM) | 25 µg/mL (≈ 85.8 µM)
